Assay outcomes from PubChem.
CHT block: inhibitors of human choline transporter CHT. High affinity choline transporter 1 (Homo sapiens), Q9GZV3. CHT-expressing cells, membrane potential dye, choline response; stronger effect = lower value. B-score at 10 µM. actives 0.86% (n = 310,000). AID 488975, 2010;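 active means B-score over 3 SD under the library average, and starting fluorescence ratio not unusually high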;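 further: choline stimulus applied at its EC90 after an EC20 pre-addition; B-score computed on integrated fluorescence ratio after choline addition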
HSF-1 act: HSF-1 activators, primary screen, NIH3T3-HGL cells, MG132 stress, luminescence, single point | NIH3T3-HGL HSF-1 luciferase reporter, 8 h; 100% = twice DMSO control signal | activation, % at 9 µM | actives 1.7% (n = 300,000);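 active means mean replicate activation of at least 50% with a set share of replicates each reaching 50%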
PHOSPHO1 inh: PubChem AID 1565 | inhibition, % at 13.3 µM | recombinant PHOSPHO1, absorbance phosphatase assay | actives 1.1% (n = 290,000); in the data active means inhibition above about 60%
Target sequence (Q8TCT1 whole entry, looked up): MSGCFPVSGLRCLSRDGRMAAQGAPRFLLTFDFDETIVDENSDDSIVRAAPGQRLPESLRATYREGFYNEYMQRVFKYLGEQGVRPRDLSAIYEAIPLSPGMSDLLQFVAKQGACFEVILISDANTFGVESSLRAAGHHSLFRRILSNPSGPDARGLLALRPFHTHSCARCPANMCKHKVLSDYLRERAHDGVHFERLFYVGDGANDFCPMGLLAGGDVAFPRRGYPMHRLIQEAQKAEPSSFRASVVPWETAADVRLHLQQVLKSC
HSF1 inhib: HSF1 inhibitors in luciferase reporter cells, primary screen, cell-based, NIH3T3, luminescence; NIH3T3-HGL HSE-luciferase, MG132-induced, luminescence 8 h; stronger effect = lower value; AID 2098, 2009; actives 0.77% (n = 300,000); activity change, negative = inhibition, % at 7.5 µM (by protocol);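 active means more than half of replicate wells show activity change below -50%, luminescence cut by over half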;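 further: luciferase reports HSF-1 transcriptional activity via heat shock element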
CHT allo act: CHT positive allosteric modulators, primary screen, cell-based, membrane potential dye, choline EC20 | B-score at 10 µM | actives 0.49% (n = 310,000) | AID 488977, 2010 | CHT-expressing cells; stronger effect = higher value; LV-AA mutant CHT in HEK293 cells | High affinity choline transporter 1 (Homo sapiens), Q9GZV3;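 active means initial fluorescence not abnormally high and integrated response B-score, plate-corrected, over 3 SD above library mean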
Hep lipid drop: inhibitors of hepatocyte lipid droplet formation, primary screen, imaging, high-throughput imaging, BODIPY stain. AML12 mouse hepatocytes, oleate lipid droplets. inhibition, % at 6.5 µM. actives 0.4% (n = 240,000). AID 1656, 2009;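 active means lipid droplet intensity inhibited by at least 50%, with more than 500 cells counted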
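Test system: AML12 hepatocytes (mouse); reagent: oleate loading, 100 µM; dosing: one dose, 6.5 µM compound; incubation: overnight exposure; signal: fluorescence imaging, 20x objective, two fields per well; read-out basis: % inhibition of corrected integrated BODIPY droplet signal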
CHT block conf: CHT inhibitors, confirmation, cell-based, membrane potential dye, duplicate | shares compounds with CHT block | CHT-expressing cells, choline membrane potential dye; LV-to-AA substituted CHT, HEK293 cells | AID 493221, 2011 | actives 70% (n = 2,400) | CHT activity remaining % of control (stronger effect = lower value), % at 10 µM;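 active means choline transporter activity left, mean of duplicates at 10 µM, below buffer-only control mean minus 3 SD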;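 further: depolarization triggered by choline at its EC90 following an EC20 pre-addition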
HEK293 MPD ctr: membrane potential effects in parental HEK293, counter-screen for CHT inhibitor project, cell-based, membrane potential dye. shares compounds with CHT block. choline response; active = decrease or increase beyond buffer ±3SD. membrane potential ratio readout (active if shifted either direction beyond buffer ±3SD; no single direction) at 10 µM. actives 4% (n = 2,400). AID 493222, 2011;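 further: parental cells lack the transporter so any hit is non-specific; ratio is peak minus trough fluorescence over baseline after EC90 choline challenge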
A number is an active result; . = inactive; / = not tested or not shown. Rows were chosen to be rich in hits. Some 4.9% of all compounds tested hit in one or more screens of this group.

SMILES	CHT block	HSF-1 act	PHOSPHO1 inh	HSF1 inhib	CHT allo act	Hep lipid drop	CHT block conf	HEK293 MPD ctr
C=CCOc1ccccc1CNCc1ccc(F)cc1	-7.5	.	.	.	.	.	26%	-14
O=C(C1CCN(S(=O)(=O)c2ccc3ccccc3c2)CC1)N1CCN(c2ncccn2)CC1	-6	.	.	.	.	/	39%	.
CC(C)COn1c(=S)[nH]c2ccccc2c1=O	.	.	.	.	.	/	/	/
NC(=O)c1sc2nc3c(c(-c4ccco4)c2c1N)CCCC3	.	.	.	.	.	.	/	/
O=C1SCCC1NS(=O)(=O)c1ccccc1[N+](=O)[O-] (configuration not stated)	.	.	.	.	.	.	/	/
Fc1ccc(CSc2nc3ncccc3[nH]2)cc1	-6	.	.	.	.	/	.	.
O=C(CSc1cccc(C(F)(F)F)c1)NCc1ccccc1	-5.8	.	.	.	.	.	.	.
CC(C)(C)OC(=O)NCCCCCc1nnc(SCC(N)=O)o1	-6.3	.	.	.	.	/	.	.
c1ccc(Sc2ncnc3ccccc23)cc1	-5	/	.	.	.	.	.	.
Cc1ccc(CNC(=O)N[C@@H](Cc2ccccc2)C(=O)O)cc1	-16	/	.	/	.	.	60%	.
Cc1nnc(C)c2c(C)n(-c3ccc(Cl)c(N)c3)c(C)c12	.	.	.	.	.	.	/	/
COc1cc(C(=O)NC(=S)NNC(=O)[C@H]2C[C@@H]2c2ccccc2)cc(OC)c1OC	-5.94	.	.	.	.	.	47.9%	.
COC(=O)CN1C(=O)COc2ccc(S(=O)(=O)NCc3ccc(Cl)cc3)cc21	-6.08	.	.	.	.	.	.	.
COc1cccc(N2CCN(c3ncnc4c3[nH]c3ccc(F)cc34)CC2C)c1 (configuration not stated)	-7	.	.	-84	.	/	63%	.
CC(C)Cc1nnc(NC(=O)c2ccc3c(=O)n4c(nc3c2)CCC4)s1	.	.	.	.	.	.	/	/
COC(=O)CCCCCN1C(=O)NC(C2CC2)C(C(=O)OCc2ccccc2)=C1C (configuration not stated)	-5.4	.	/	.	.	/	65%	.
Cc1ccccc1CS(=O)(=O)Cc1ccc(C(=O)NCCc2ccccc2)o1	.	.	.	.	.	.	/	/
O=C(C[n+]1cc(Br)cc2ccccc21)c1ccc(Br)cc1	-5.7	.	.	.	.	.	30%	.
CCCn1cc2c(c1-c1ccc(C)cc1)c(=O)n(C)c(=O)n2C	.	.	.	.	.	.	/	/
CCCc1cc(=O)[nH]c(SCC(=O)c2cc(C)n(CC(F)(F)F)c2C)n1	-6.3	.	.	.	.	.	.	.
CN(C)CCn1c2c(c(SCC(=O)Nc3nccs3)nc1=O)CCCC2	.	.	/	.	.	/	/	/
CCOC(=O)c1ccc(C(=S)N2CCCC2)cc1	/	.	.	.	/	.	/	/
CCc1ccc(N(C(=O)c2csnn2)C(C(=O)NC(C)(C)CC)c2cccnc2)cc1 (configuration not stated)	-5.1	.	.	.	.	.	.	.
O=C(NNc1cc(Br)c(O)c(Br)c1)c1ccccc1	-7.37	.	.	.	.	.	47.3%	.
CC1CCN(S(=O)(=O)c2ccc3c(c2)N(CC(=O)NCCCN2CCCCC2C)C(=O)CS3)CC1 (configuration not stated)	-5.47	.	.	.	.	.	44.5%	.
SMILES	CHT block	HSF-1 act	PHOSPHO1 inh	HSF1 inhib	CHT allo act	Hep lipid drop	CHT block conf	HEK293 MPD ctr
CC1(C)CC(NC(=O)C23CCC(C)(C2Br)C3(C)C)CC(C)(C)N1 (configuration not stated)	.	/	.	/	.	.	/	/
C#CCNc1c2c(nc3ncnn13)CC(C)CC2 (configuration not stated)	-5.2	.	.	.	.	.	63%	.
O=C(c1ccccc1Br)N1CCn2c1nc1ccccc12	.	.	.	.	.	.	/	/
O=C(O)c1c(-c2ccccc2)oc2ccc(O)cc12	.	.	/	.	.	.	/	/
Cc1cccc(N/N=C/c2ccncc2)c1	.	.	/	.	.	/	/	/
CCC(NC(=O)Nn1cnnc1)(C(F)(F)F)C(F)(F)F	.	.	.	.	.	.	/	/
Cc1ccccc1C(=O)c1cccn1CC(=O)NC(C)c1ccccc1 (configuration not stated)	-6.8	.	.	.	.	.	35%	.
O=C(Nc1nc(-c2ccccc2)cs1)c1ccccc1NS(=O)(=O)c1ccc(F)cc1	-7.95	.	.	.	.	.	42.4%	.
COC(=O)c1ccc(OCC(O)CN(CCO)CCO)cc1 (configuration not stated)	.	.	.	.	.	/	/	/
Cc1nn(-c2ccccc2)c(N2CCCC2)c1/C=N/NC(=S)Nc1ccccc1F	.	.	.	.	.	.	/	/
Cc1cccc(COCC(Cc2ccccc2)N2CCN(C(=O)c3cc(Cl)cc(Cl)c3)CCC2=O)c1 (configuration not stated)	.	.	.	.	.	.	/	/
O=C(CCC1CCCC1)NCCS(=O)(=O)N1CCN(c2ccc(F)cc2)CC1	-5.2	.	/	.	.	/	.	.
CCOCCCNS(=O)(=O)c1ccc(NC(=O)c2ccc([N+](=O)[O-])cc2Cl)cc1	-10.3	.	.	.	.	.	-5.7%	.
C[n+]1ccccc1COc1ccc(C(C)(C)C)cc1	-7.3	.	.	.	.	.	34%	.
O=C1NC(=O)/C(=C\c2ccc(Br)o2)S1	-5.7	.	.	.	.	.	.	.
CCn1cc(C(=O)NCCCN2CCCC(C)C2)c(=O)c2cc(S(=O)(=O)N3CCc4ccccc4C3)ccc21 (configuration not stated)	-15.7	.	.	.	.	.	20.3%	3.61
CCN1CCN(c2cc(C)c3cc(NC(=S)N4CCN(c5ccccc5F)CC4)ccc3n2)CC1	.	.	.	.	.	.	/	/
COC(=O)Cc1ccc(NC(=O)c2ccc(NC(=O)c3ccco3)cc2)cc1	.	.	.	.	.	.	/	/
COc1ccc(CN2CCN(c3nc4ccccc4s3)CC2)cc1	/	.	.	.	/	.	/	/
CC(C)(C)OC(=O)NCCCC[C@@H](C(=O)NCCCCCCCCCCC(=O)N1CCN(C(=O)OC(C)(C)C)CC1)n1cc(CCO)nn1	.	.	/	.	.	/	/	/
